The term Vmax denotes the top rate of the reaction or transport when substrate is in excess. As usually defined, the Km is the substrate concentration at which the rate is half of its maximum. By logP is commonly meant a log measure of how a compound divides between an organic and an aqueous phase.

Series [1] is filed under the species Rattus norvegicus. The series can be described thus: Specific activity of the DSI segment in rat intestine. The format is functional. The procedure, abridged:
(§1)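 Contents of each rat GI segment (stomach, proximal small intestine, distal small intestine, cecum) were pooled from four animals, weighed wet, diluted in cold 0.01 M phosphate buffer pH 7.0, and homogenized. Homogenate was incubated with 1.0 mM glycoside at 37 °C with shaking for up to 30 min. Aliquots were MeOH-quenched, centrifuged and analysed by HPLC for released aglycon.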

The species entered for series [2] is Rattus norvegicus. The series can be described thus: Total activity of the entire contents of PSI segment in rat intestine. The format is functional. The gist of the method:
as §1

The species named for series [3] is Rattus norvegicus. Description: Total activity of the entire contents of DSI segment in rat intestine. The class given is functional. The procedure, abridged:
as §1

The species named for series [4] is Rattus norvegicus. Description: Total activity of the entire contents of stomach segment in rat intestine. The format is functional. The procedure, abridged: as §1
For series [5], the species on record is Rattus norvegicus. Description: Specific activity of the cecum segment in rat intestine. The class given is functional. The gist of the method:
as §1

For series [6], the species on record is Rattus norvegicus. Description: Specific activity of the stomach segment in rat intestine. The format is functional. The gist of the method: as §1
For series [7], the species on record is Rattus norvegicus. The series can be described thus: Specific activity of the PSI segment in rat intestine. The format is functional. On the set-up: unit not given here. The gist of the method:
as §1

The species entered for series [8] is Rattus norvegicus. The series can be described thus: Vmax value was determined in homogenates of pooled cecal contents in rats. The format is ADME. The procedure, abridged: (§2)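 Cecal contents from four rats pooled, weighed wet, diluted in 0.01 M phosphate pH 7.0 and homogenized. Reactions were run in duplicate at 37 °C for 15 min across substrate ranges spanning apparent KM. For p-nitrophenyl glycosides: 56-1000 substrate, NaOH stop, A403. For steroid glycosides: 0.5-48 substrate, MeOH quench, HPLC. KM(app) and Vmax (per g wet weight) came from Eadie-Hofstee plots.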

Series [9] is described as follows: Km(app) value was determined in homogenates of pooled cecal contents in rats. As to conditions: rat, read-out: Km app. The class given is ADME. The gist of the method: as §2
Series [10] is described as follows: Partition coefficient (logP). The format is physicochemical. As to conditions: octanol/water.
For series [11], the species on record is Rattus norvegicus. The series can be described thus: Total activity of the entire contents of cecum segment in rat intestine. The class given is functional. The procedure, abridged:
as §1

Consider `C[C@]12C=CC(=O)C=C1CC[C@@H]1[C@@H]2C(O)C[C@@]2(C)[C@H]1CC[C@]2(O)C(=O)CO[C@@H]1O[C@@H](CO)[C@@H](O)[C@H](O)[C@H]1O` (some centres not stated), for which the Specific activity in the series filed under Rattus norvegicus [1] was determined as 122 nM/min; in the series listed under Rattus norvegicus [5] it was 665 nM/min; in the series listed under Rattus norvegicus [6], 12.1 nM/min; in the series listed under Rattus norvegicus [7], 49.3. Also, the Total activity in the series listed under Rattus norvegicus [2] turned out to be 0.23 µM/min; in the series filed under Rattus norvegicus [3], 1.72 µM/min; in the series listed under Rattus norvegicus [4], 0.19 µM/min; in the series listed under Rattus norvegicus [11] it was 13 µM/min. Moreover, the Vmax in the series filed under Rattus norvegicus [8] was determined as 10.3 µM/min/g. The Km in [9] turned out to be 20 µM. In [10], the logP came to 0.11.

`O=[N+]([O-])c1ccc(O[C@@H]2O[C@H](CO)[C@@H](O)[C@H](O)[C@H]2O)cc1`: the results for the Specific activity in the series listed under Rattus norvegicus [1], in the series filed under Rattus norvegicus [5] and in the series filed under Rattus norvegicus [6] were 86.6 nM/min, 454 nM/min and 72.2 nM/min, respectively. Also, the Total activity came out at 0.15 µM/min in the series filed under Rattus norvegicus [2], 0.65 µM/min in the series filed under Rattus norvegicus [3], 0.08 µM/min in the series listed under Rattus norvegicus [4] and 9.1 µM/min in the series listed under Rattus norvegicus [11]. For the same molecule, the Vmax in the series listed under Rattus norvegicus [8] turned out to be 697 µM/min/g. Further, in series [9], the Km was determined as 360 µM.

In the case of `CC12CCC(=O)C=C1CCC1C2C(O)CC2(C)C1CC[C@]2(O)C(=O)CO[C@@H]1O[C@H](CO)[C@@H](O)[C@H](O)[C@H]1O` (some centres not stated), the Specific activity in the series listed under Rattus norvegicus [1] came out at 39.2 nM/min; in the series filed under Rattus norvegicus [5], 30.5 nM/min; in the series listed under Rattus norvegicus [6], 5.5 nM/min; in the series listed under Rattus norvegicus [7] it was 15.9. For the same molecule, the Total activity stood at 0.1 µM/min in the series filed under Rattus norvegicus [2], 0.7 µM/min in the series listed under Rattus norvegicus [3], 0.09 µM/min in the series filed under Rattus norvegicus [4] and 0.76 µM/min in the series listed under Rattus norvegicus [11]. Also, the Vmax in the series listed under Rattus norvegicus [8] was 2.6 µM/min/g. Further, the Km in [9] amounted to 5.7 µM. Further, the logP in [10] worked out at 0.44.

Take `CC12CCC(=O)C=C1CCC1C3CC[C@](O)(C(=O)CO[C@H]4O[C@@H](CO)[C@@H](O)[C@H](O)[C@H]4O)C3(C)CC(O)[C@@]12F` (some centres not stated): the Specific activity in the series listed under Rattus norvegicus [1] came out at 33 nM/min; in the series filed under Rattus norvegicus [5], 49 nM/min; in the series filed under Rattus norvegicus [6], 7.7 nM/min; in the series listed under Rattus norvegicus [7] it was 12.3. Besides, the Total activity in the series listed under Rattus norvegicus [2] worked out at 0.08 µM/min; in the series filed under Rattus norvegicus [3], 0.43 µM/min; in the series listed under Rattus norvegicus [4] it was 0.14 µM/min; in the series listed under Rattus norvegicus [11], 1.4 µM/min. For the same molecule, in the series filed under Rattus norvegicus [8], the Vmax is 2.4 µM/min/g. Further, the Km in series [9] came out at 4.4 µM. In series [10], this molecule yielded a logP of 0.84.

Take `O=[N+]([O-])c1ccc(O[C@@H]2O[C@H](CO)[C@@H](O[C@@H]3O[C@H](CO)[C@@H](O)[C@H](O)[C@H]3O)[C@H](O)[C@H]2O)cc1`: the Specific activity in the series listed under Rattus norvegicus [1] was determined as 26 nM/min; in the series filed under Rattus norvegicus [5] it was 96.5 nM/min; in the series listed under Rattus norvegicus [6] it was 34.2 nM/min. Moreover, the Total activity in the series filed under Rattus norvegicus [2] came out at 0.05 µM/min; in the series listed under Rattus norvegicus [3] it was 0.25 µM/min; in the series listed under Rattus norvegicus [4], 0.35 µM/min; in the series listed under Rattus norvegicus [11], 2.6 µM/min.

With `C[C@]12C=CC(=O)C=C1CC[C@@H]1[C@@H]2[C@@H](O)C[C@@]2(C)[C@H]1CC[C@]2(O)C(=O)CO[C@@H]1O[C@H](CO)[C@@H](O[C@@H]2O[C@H](CO)[C@@H](O)[C@H](O)[C@H]2O)[C@H](O)[C@H]1O`, the Specific activity in the series filed under Rattus norvegicus [1] is 32.5 nM/min; in the series filed under Rattus norvegicus [5] it was 109 nM/min; in the series filed under Rattus norvegicus [6], 7.5 nM/min; in the series listed under Rattus norvegicus [7], 26. Besides, the Total activity in the series filed under Rattus norvegicus [2] was determined as 0.11 µM/min; in the series listed under Rattus norvegicus [3] it was 0.64 µM/min; in the series filed under Rattus norvegicus [4], 0.01 µM/min; in the series filed under Rattus norvegicus [11] it was 2.2 µM/min. Further, the logP in series [10] is -0.56.

As to `O=[N+]([O-])c1ccc(O[C@@H]2O[C@H](CO)[C@H](O)[C@H](O)[C@H]2O)cc1`, the figures for the Specific activity in the series listed under Rattus norvegicus [1], in the series filed under Rattus norvegicus [5] and in the series listed under Rattus norvegicus [6] were 425 nM/min, 1620 nM/min and 57.8 nM/min, respectively. Also, the Total activity came to 0.2 µM/min in the series listed under Rattus norvegicus [2], 3.6 µM/min in the series listed under Rattus norvegicus [3], 0.7 µM/min in the series filed under Rattus norvegicus [4] and 30.8 µM/min in the series filed under Rattus norvegicus [11]. For the same molecule, the Vmax in the series listed under Rattus norvegicus [8] amounted to 1233 µM/min/g. Further, the Km in [9] turned out to be 166 µM.

With `CC12CCC(=O)C=C1CCC1C3CC[C@](O)(C(=O)CO[C@H]4O[C@H](CO)[C@@H](O)[C@H](O)[C@H]4O)C3(C)CC(O)[C@@]12F` (some centres not stated), the Specific activity in the series listed under Rattus norvegicus [1] was 56.7 nM/min; in the series listed under Rattus norvegicus [5] it was 642 nM/min; in the series listed under Rattus norvegicus [6] it was 7 nM/min; in the series filed under Rattus norvegicus [7] it was 12.5. Further, the Total activity in the series listed under Rattus norvegicus [2] amounted to 0.01 µM/min; in the series filed under Rattus norvegicus [3], 0.8 µM/min; in the series filed under Rattus norvegicus [4], 0.01 µM/min; in the series listed under Rattus norvegicus [11], 12.9 µM/min. Further, the Vmax in the series filed under Rattus norvegicus [8] was determined as 2.2 µM/min/g. The Km in [9] was 2.5 µM. The same molecule gave a logP in series [10] of 0.25.

Consider `C[C@]12C=CC(=O)C=C1CC[C@@H]1[C@@H]2C(O)C[C@@]2(C)[C@H]1CC[C@]2(O)C(=O)CO[C@@H]1O[C@H](CO)[C@@H](O)[C@H](O)[C@H]1O` (some centres not stated), for which the Specific activity in the series listed under Rattus norvegicus [1] came out at 56.8 nM/min; in the series listed under Rattus norvegicus [5], 265 nM/min; in the series filed under Rattus norvegicus [6], 6.8 nM/min; in the series filed under Rattus norvegicus [7] it was 12.2. In addition, the Total activity in the series filed under Rattus norvegicus [2] worked out at 0.07 µM/min; in the series filed under Rattus norvegicus [3], 1 µM/min; in the series listed under Rattus norvegicus [4] it was 0.12 µM/min; in the series filed under Rattus norvegicus [11] it was 6.6 µM/min. Besides, the Vmax in the series filed under Rattus norvegicus [8] worked out at 2.6 µM/min/g. Besides, the Km in series [9] came out at 4.5 µM. The logP in [10] came to 0.27.

As to `CC12CCC(=O)C=C1CCC1C2C(O)CC2(C)C1CC[C@]2(O)C(=O)CO[C@@H]1O[C@@H](CO)[C@@H](O)[C@H](O)[C@H]1O` (some centres not stated), the Specific activity in the series listed under Rattus norvegicus [1] is 110 nM/min; in the series filed under Rattus norvegicus [5] it was 592 nM/min; in the series filed under Rattus norvegicus [6] it was 12.5 nM/min; in the series listed under Rattus norvegicus [7] it was 42.5. For the same molecule, the Total activity in the series filed under Rattus norvegicus [2] came to 0.02 µM/min; in the series filed under Rattus norvegicus [3], 1.6 µM/min; in the series filed under Rattus norvegicus [4] it was 0.02 µM/min; in the series filed under Rattus norvegicus [11], 11.9 µM/min. Moreover, in the series filed under Rattus norvegicus [8], the Vmax was determined as 20.6 µM/min/g. Further, the Michaelis-Menten constant (Km) in series [9] was determined as 33.3 µM. The same molecule had a log partition coefficient (logP) in series [10] of 0.15.

Molecule `CC12CCC(=O)C=C1CCC1C3CC[C@](O)(C(=O)CO)C3(C)CC(O)[C@@]12F` (some centres not stated) registered a logP in series [10] of 1.73.

With `C[C@@H]1C[C@H]2[C@@H]3CCC4=CC(=O)C=C[C@]4(C)[C@@]3(F)[C@@H](O)C[C@]2(C)[C@@]1(O)C(=O)CO` [DEXAMETHASONE], the logP in [10] was found to be 1.72.

As to `C[C@]12CCC(=O)C=C1CC[C@@H]1[C@@H]2[C@@H](O)C[C@@]2(C)[C@H]1CC[C@]2(O)C(=O)CO` [HYDROCORTISONE], the logP in [10] was 1.54.

Turning to `CC1CC2C3CCC4=CC(=O)C=CC4(C)[C@@]3(F)C(O)CC2(C)[C@@]1(O)C(=O)CO[C@@H]1O[C@H](CO)[C@@H](O)[C@H](O)[C@H]1O` (some centres not stated), the results for the Specific activity in the series filed under Rattus norvegicus [1], in the series filed under Rattus norvegicus [5] and in the series filed under Rattus norvegicus [6] were 19.3 nM/min, 141 nM/min and 6.8 nM/min, respectively. The Total activity in the series filed under Rattus norvegicus [2] worked out at 0.07 µM/min; in the series filed under Rattus norvegicus [3], 0.34 µM/min; in the series listed under Rattus norvegicus [4], 0.12 µM/min; in the series listed under Rattus norvegicus [11], 3.5 µM/min. Also, the Vmax in the series listed under Rattus norvegicus [8] was determined as 10.2 µM/min/g. Besides, the Km in series [9] turned out to be 16.7 µM.

Consider `C[C@]12C=CC(=O)C=C1CC[C@@H]1[C@@H]2[C@@H](O)C[C@@]2(C)[C@H]1CC[C@]2(O)C(=O)CO` [PREDNISOLONE], for which the logP in [10] is 1.55.

On to `CC1CC2C3CCC4=CC(=O)C=CC4(C)[C@@]3(F)C(O)CC2(C)[C@@]1(O)C(=O)CO[C@@H]1O[C@@H](CO)[C@@H](O)[C@H](O)[C@H]1O` (some centres not stated), for which the Specific activity in the series listed under Rattus norvegicus [1] worked out at 29.3 nM/min; in the series filed under Rattus norvegicus [5] it was 322 nM/min; in the series filed under Rattus norvegicus [6], 2 nM/min. For the same molecule, the Total activity in the series filed under Rattus norvegicus [2] was found to be 0.004 µM/min; in the series filed under Rattus norvegicus [3], 0.41 µM/min; in the series listed under Rattus norvegicus [4], 0.004 µM/min; in the series listed under Rattus norvegicus [11], 6.5 µM/min. Further, the Vmax in the series listed under Rattus norvegicus [8] was 3.9 µM/min/g. Moreover, the Km in series [9] came to 13.3 µM.

The values are drawn from ChEMBL document CHEMBL1122933, “Drug glycosides: potential prodrugs for colon-specific drug delivery” (J Med Chem, 1985).
